High-throughput results as filed in PubChem.
A selection: hits, their analogues and other compounds. The true share with any hit is near 2.2%.
C8 TRAIL sens: sensitizes caspase-8 expressing cells to TRAIL. hit rate 1% among 360,000. AID 624354. inhibition (viability loss, TRAIL sensitization), % at 10 µM. NB7+C8 cells + TRAIL, ATPlite viability luminescence;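 active means compounds causing at least 50% loss of cell viability in the single-dose screen, relative to plate controls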
PPC-1+TRAIL kill: compounds killing PPC-1 cancer cells with TRAIL present (potentiator screen, no TRAIL-free arm) | PPC-1 cells + TRAIL, ATPLite viability luminescence | cell killing (% activity), % at 4 µM or 5 µM | hit rate 0.41% among 220,000 | AID 1443;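 active means cell killing above 50% in the first pass at 4 µM, then a duplicate retest at 5 µM averaging 50% or more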;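 further: plate controls were cells with TRAIL plus DMSO for no effect and medium-only wells lacking cells for full effect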
PKD1 kinase inh: PKD1 (human) kinase inhibition | Q15139 | PKD1 kinase fluorescence polarization assay | inhibition, % (no concentration beside the values) | hit rate 0.056% among 200,000; in the data active means inhibition above about 50%
Target sequence (Q15139 whole entry, looked up): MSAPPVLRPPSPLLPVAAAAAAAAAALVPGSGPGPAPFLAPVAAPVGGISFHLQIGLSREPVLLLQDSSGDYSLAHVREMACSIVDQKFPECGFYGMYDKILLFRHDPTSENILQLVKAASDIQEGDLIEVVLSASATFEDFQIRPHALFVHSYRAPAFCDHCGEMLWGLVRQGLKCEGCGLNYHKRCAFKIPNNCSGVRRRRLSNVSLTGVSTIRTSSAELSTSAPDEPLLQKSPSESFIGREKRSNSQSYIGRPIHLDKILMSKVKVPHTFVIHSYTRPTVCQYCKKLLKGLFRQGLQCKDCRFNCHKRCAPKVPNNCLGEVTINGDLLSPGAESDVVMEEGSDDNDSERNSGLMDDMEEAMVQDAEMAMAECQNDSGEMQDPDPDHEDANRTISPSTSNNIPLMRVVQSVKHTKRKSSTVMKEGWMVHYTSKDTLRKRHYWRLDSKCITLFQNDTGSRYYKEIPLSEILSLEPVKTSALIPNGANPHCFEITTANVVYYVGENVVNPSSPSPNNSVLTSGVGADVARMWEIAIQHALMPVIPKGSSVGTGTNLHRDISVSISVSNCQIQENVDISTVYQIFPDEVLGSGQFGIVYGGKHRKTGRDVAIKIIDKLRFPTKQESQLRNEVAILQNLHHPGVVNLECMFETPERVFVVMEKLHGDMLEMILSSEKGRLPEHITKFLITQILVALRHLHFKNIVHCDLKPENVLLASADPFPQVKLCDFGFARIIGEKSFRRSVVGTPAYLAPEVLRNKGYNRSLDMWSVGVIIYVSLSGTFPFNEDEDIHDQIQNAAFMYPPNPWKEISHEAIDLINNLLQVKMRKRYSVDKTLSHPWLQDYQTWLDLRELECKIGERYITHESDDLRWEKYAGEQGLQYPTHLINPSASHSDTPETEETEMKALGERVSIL
Wee1 stabilizer: blocks degradation of human Wee1 kinase; P30291; HeLa Luc-Wee1K328M stability, luciferase luminescence; 100% = proteasome inhibitor MG132 effect; reporter increase, % at 5 µM; hit rate 1.2% among 220,000;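 active means activation above the mean of all tested compounds plus 3 SD, set per screening run, cut at about 8.8% in these data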;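 further: cells exposed to compound for 20 h before luminescence read; 0% = DMSO alone and 100% = MG132 at 30 µM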
FLuc inh counter: inhibits firefly luciferase, flagging false hits in luciferase inhibition screens | P08659 | ATPLite firefly luciferase biochemical luminescence, 10 min | inhibition, % at 10 µM | hit rate 1.5% among 200,000;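 active means inhibition above about 50% when tested at 10 µM, limit read from the data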
FLuc stim CS: affects firefly luciferase, flagging false hits in luciferase stimulation screens | P08659 | ATPlite luciferase biochemical, luminescence, 10 min; 0 = ATP-free wells, 1 = DMSO control | activation factor at 10 µM | 200,000 tested, under 10 active | AID 1027;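 active means luciferase activation factor, scaled between plate controls, of at least 2 with compound at 10 µM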
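Assay system: Luciferase/luciferin detection reagent, cell-free biochemical luciferase assay / Also added: ATP substrate / Schedule: 10 min at ambient temperature / Measured by: luminescence measurement of luciferase light output / Benchmarks: low control with PBS replacing ATP, high control enzyme plus ATP without compound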
* hit, by the source's call; / = not tested or not shown.

SMILES	C8 TRAIL sens	PPC-1+TRAIL kill	PKD1 kinase inh	Wee1 stabilizer	FLuc inh counter	FLuc stim CS
Cc1c(C)n(Cc2ccccc2)c2ccc(C(=O)OCCN(C)C)cc12	-7	-9	3	-3	6	0.9
c1ccc2[nH]c(-c3cscn3)nc2c1	2	12	2	-4	18	0.8
Cc1cc(C(=O)COC(=O)c2cccnc2Cl)c(C)n1C	64*	/	/	/	/	/
Cc1ccc(S(=O)(=O)Cc2nc3ccccc3c(=O)[nH]2)cc1	-6	8	-8	0	-3	1
O=C(COCc1cc(-c2ccc3c(c2)OCO3)on1)N1CCN(c2cccc(C(F)(F)F)c2)CC1	-3	/	/	/	/	/
CS(=O)(=O)N1N=C(c2ccccc2)CC1c1ccc2c(c1)OCO2 (configuration not stated)	-3	18	-8	1	3	1
COc1ccc(-c2cc(C(=O)OCC(=O)Nc3ccc4c(c3)OCO4)c3ccccc3n2)cc1	56*	31	0	2	16	0.8
O=[N+]([O-])c1ccc(Sc2ccncn2)c([N+](=O)[O-])c1	53*	/	/	/	/	/
Cc1ccc(S(=O)(=O)N2CCN(C(=O)CSc3ncc(C(F)(F)F)cc3Cl)CC2)cc1	8	28	-7	4	58*	0.4
COC(=O)CNc1c(-c2ccccn2)nc2ccc(Br)cn12	21	31	0	-1	77*	0.2
CCOc1ccccc1NC(=O)Nc1ccc(CC#N)cc1	9	18	/	10*	/	/
O=C(Nc1nccs1)c1ccc(-c2ccc(Cl)cc2Cl)o1	-1	42	-2	1	69*	0.3
CN(C)c1ccc(-c2ccnc3c2CC(C)(C(=O)Nc2ccc(F)c(Cl)c2)O3)cc1 (configuration not stated)	-11	/	/	/	/	/
CCOC(=O)c1oc2ccccc2c1COC(=O)CNC(=O)c1cccc(C)c1	5	/	/	/	/	/
CSc1cccc(NC(=O)C2CCCN(c3ncnc4c3nc3n4CCCCC3)C2)c1 (configuration not stated)	10	/	/	/	/	/
CCOc1ccc(NC(=O)c2cnsn2)cc1	29	-7	-7	-3	61*	0.4
CCCC(=O)Nc1ccc(C(=O)COC(=O)C2CC2)cc1	-7	/	/	/	/	/
N#CC(C#N)=C1SC(=Nc2ccccc2)C(=Nc2ccccc2)N1c1ccccc1	92*	/	/	/	/	/
COc1ccc(-n2nnc3c(SCC(=O)c4ccccc4)ncnc32)cc1	-4	5	5	-1	-2	1
Cc1cc(C)c2nc(C)cc(N/N=C/c3ccc(O)cc3)c2c1	81*	/	/	/	/	/
NC(=O)Cn1nc(-c2ccccc2)nc1-c1ccccc1	-8	/	/	/	/	/
CC(C)CNC(CC(=O)O)c1ccccc1 (configuration not stated)	0	0	0	9.6*	-7	1.1
O=C(NCc1ccccc1Cl)c1ccc2nc([C@@H]3O[C@H](CO)[C@H](O)[C@H](O)[C@H]3O)[nH]c2c1	-10	/	/	/	/	/
N/C(=N\OC(=O)CC1CCCCC1)c1ccccn1	6	21	7	-2	81*	0.2
Cc1cc(C)c(NC(=O)COc2cccnc2[N+](=O)[O-])c(C)c1	0	/	/	/	/	/
SMILES	C8 TRAIL sens	PPC-1+TRAIL kill	PKD1 kinase inh	Wee1 stabilizer	FLuc inh counter	FLuc stim CS
O=C(COc1ccccc1F)N/N=C1\CCCc2ccccc21	1	18	-10	11*	15	0.9
COc1ccc(CC(=O)NNS(=O)(=O)c2ccccc2)cc1OC	0	10	-3	2	-8	1.1
CCCc1cc(C(=O)Nc2nccs2)cs1	41	38	3	1	61*	0.4
O=C(CCl)N(c1ccccc1)C1CCCCC1	95*	16	-3	-1	1	1
Cc1ccc2nc(NC(=S)NC(=O)c3ccco3)sc2c1	82*	6	-2	4	90*	0.1
CN(C(=S)NC(=O)c1ccc(F)cc1)C1CCCCC1	23	/	/	/	/	/
Cc1cc(N/N=C/c2cccc(Br)c2)nc2ccccc12	8	11	-2	1	35	0.7
Oc1ccc2oc3c(c2c1/C=N/n1cnnc1)CCCC3	1	7	43	-2	-2	1
CCOC(=O)c1[nH]c2ccccc2c1N=CN(C)C	-18	/	-4	-1	/	/
Cc1ccccc1Nc1c(-c2ccc(N3CCOCC3)cc2)nc2cnccn12	48*	34	/	7	/	/
Cc1ccc(NC(=O)Nc2cccs2)cc1	28	15	-13	2	64*	0.4
O=C(CN1N=C(c2ccccc2)CCC1=O)NCc1ccccc1	-5	16	-6	2	-10	1.1
COc1ccc2nc(NN=C(C)c3ccccn3)cc(C)c2c1	69*	/	/	/	/	/
CC#CCOCC1CNC(=O)O1 (configuration not stated)	12	/	/	/	/	/
COn1c(SC2CCCCC2)nc2ccccc2c1=O	67*	-7	7	0	-5	1
NC(=O)CNC(=O)c1ccc(Cl)cc1	-19	2	/	9.1*	/	/
C=CC(=O)Nc1ccc(Nc2nc(NC3CCC(N(C)C)CC3)nc3c2ncn3C(C)C)cc1 (configuration not stated)	73*	/	/	/	/	/
Nc1nc(N)c2cc(CNc3ccc(Cl)c(Cl)c3)ccc2n1	95*	/	/	/	/	/
CC(C)(C)/C(O)=C/c1nc2ccccc2[nH]c1=O	-2	-20	-2	-3	3	1
COc1cc(CNc2ccc(CNc3ncn[nH]3)cc2)ccc1OCc1ccccc1	17	11	7	10*	1	1
C=CCOc1cccc(/C=C/c2nc3ccccc3c(=O)[nH]2)c1	57*	/	/	/	/	/
O=C(Nc1cc(C(F)(F)F)cc(C(F)(F)F)c1)Nc1cnn(-c2ccc([N+](=O)[O-])cc2)c1C(F)(F)F	47*	17	/	0	/	/
CCCCCc1ccc(-c2ccc(/C=C/C(=O)O)cc2)nc1	82*	44	-4	-2	78*	0.2
COc1cccc(Nc2ncnc3sccc23)c1	9	/	/	/	/	/
